Bioassay records deposited in PubChem BioAssay by several laboratories.
STAT3 blocker: inhibitors of IL-6 induced STAT3 signaling. AID 862. inhibition, % at 5.5 µM. 190,000 compounds, 0.89% hits. U3A cells, IL-6 STAT3-luciferase reporter, luminescence; host cell line lacks STAT1;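 active means inhibition above the mean inhibition across all screened compounds plus 3 SD, cut at about 44% in these data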;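 further: 0% = DMSO only wells and 100% = 100 µM nifuroxazide control wells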
STAT3 activator: increases IL-6 driven STAT3 reporter signal; U3A cells, IL-6 STAT3-luciferase reporter, luminescence; 100% = signal with IL-6 EC80 alone; activation (% of control), % at 5.6 µM; 190,000 compounds, 0.91% hits;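 active means activation above the screen-wide mean of compound activation plus 3 SD, cut at about 130% in these data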;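 further: 0% = background luminescence of wells with medium and substrate only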
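Material: human U3A cells carrying STAT3-luciferase construct. Measured by: reporter luminescence signal. Timing: compound 1 h, then IL-6 6 h at 37 °C.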
PERK inhibitor: blocks human PERK kinase. Q9NZJ5. CHO PERK-DD fusion, SEAP luminescence translation reporter. inhibition, % at 5.6 µM. 220,000 compounds, 0.17% hits;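 active means inhibition above the mean inhibition of all tested compounds plus 3 SD, set separately per screening campaign, cut at about 2.9% in these data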;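 further: PERK kinase domain activated by AP20187 dimerizer at 100 nM; 0% = DMSO with dimerizer and 100% = rapamycin at 8.4 µM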
Target sequence (Q9NZJ5 whole entry, looked up, the tested form may be a part): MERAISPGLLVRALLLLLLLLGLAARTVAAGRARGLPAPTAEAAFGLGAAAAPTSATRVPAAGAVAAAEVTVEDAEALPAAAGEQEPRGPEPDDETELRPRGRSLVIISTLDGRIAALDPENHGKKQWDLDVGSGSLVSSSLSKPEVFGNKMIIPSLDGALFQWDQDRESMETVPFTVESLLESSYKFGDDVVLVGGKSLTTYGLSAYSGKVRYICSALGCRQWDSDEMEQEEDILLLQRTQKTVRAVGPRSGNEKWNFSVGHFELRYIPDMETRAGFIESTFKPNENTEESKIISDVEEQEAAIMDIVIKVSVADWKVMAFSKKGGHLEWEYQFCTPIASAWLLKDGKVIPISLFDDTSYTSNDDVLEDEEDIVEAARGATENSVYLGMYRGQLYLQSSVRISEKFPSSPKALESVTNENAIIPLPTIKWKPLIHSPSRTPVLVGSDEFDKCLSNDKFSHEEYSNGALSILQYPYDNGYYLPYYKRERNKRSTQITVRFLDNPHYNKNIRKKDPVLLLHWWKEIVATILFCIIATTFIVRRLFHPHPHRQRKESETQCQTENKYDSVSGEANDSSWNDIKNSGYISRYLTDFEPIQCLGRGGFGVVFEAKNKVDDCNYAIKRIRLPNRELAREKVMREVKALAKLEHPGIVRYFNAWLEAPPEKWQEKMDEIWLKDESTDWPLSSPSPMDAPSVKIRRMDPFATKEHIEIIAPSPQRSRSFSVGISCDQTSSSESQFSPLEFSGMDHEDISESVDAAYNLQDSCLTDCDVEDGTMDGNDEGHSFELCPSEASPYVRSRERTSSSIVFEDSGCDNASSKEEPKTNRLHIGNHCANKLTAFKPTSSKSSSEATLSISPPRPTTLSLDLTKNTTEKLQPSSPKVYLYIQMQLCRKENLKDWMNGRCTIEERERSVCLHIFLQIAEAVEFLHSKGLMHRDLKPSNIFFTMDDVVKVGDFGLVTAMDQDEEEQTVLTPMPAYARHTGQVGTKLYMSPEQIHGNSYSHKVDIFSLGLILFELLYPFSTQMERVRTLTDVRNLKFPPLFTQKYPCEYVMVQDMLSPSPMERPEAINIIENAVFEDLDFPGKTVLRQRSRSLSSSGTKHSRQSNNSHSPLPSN
Platelet DG rel: platelet dense granule release activity | inhibition, %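 (compounds screened at 7.5 µM in platelet-rich plasma)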 | human platelet-rich plasma, SFLLRN dense granule ATP release, luminescence | AID 1663 | 300,000 compounds, 0.22% hits;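 active means mean replicate score, as percent of positive control, at or above 50; inconclusive means mean below 50 but at least one replicate at or above 50; inactive means mean and every replicate below 50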
STAT1 inh: reduces IFN-gamma driven STAT1 reporter signal; NIH 3T3 STAT1-luciferase reporter, luminescence; inhibition, % at 5.5 µM; 200,000 compounds, 0.35% hits;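 active means inhibition above a set limit, the mean inhibition across all tested compounds plus 3 SD, cut at about 34% in these data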;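 further: 0% = IFN-gamma with DMSO and 100% = IFN-gamma with 300 µM nifuroxazide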
Active calls of the source: *; ? = inconclusive; · = no result given. Rows were chosen to be rich in hits. Some 1.4% of all compounds tested hit in one or more screens of this group.

SMILES | STAT3 blocker | STAT3 activator | PERK inhibitor | Platelet DG rel | STAT1 inh
COc1ccc(C(=O)Nc2ccccc2C(=O)N/N=C/c2cccc3ccccc23)cc1 | 80* | 32 | 0 | 92* | 39*
Cc1ccccc1Nc1nc(N)nc(COC(=O)c2cccn2C)n1 | -6 | 114 | 0 | -2 | -46
O=C(CCc1nnc(Cc2ccc(-c3ccccc3)cc2)o1)NCCc1cccnc1 | 10 | 96 | 1 | 5 | -2
COc1ccccc1-c1cc2nc(C)cc(C)n2n1 | · | · | 1 | 4 | ·
CN(CC1CCCO1)S(=O)(=O)c1ccc(C(=O)Nc2nc3cc4c(cc3s2)OCO4)cc1 (stereo not drawn) | 82* | 37 | 0 | 3 | 7
CN(C(=S)NC(=O)CCCOc1ccc(Cl)cc1Cl)c1ccccc1 | 4 | 99 | 0 | 3 | 5
O=C(O)c1cccc(NC(=O)c2cc(NC(=O)c3ccccc3)cc(NC(=O)c3ccccc3)c2)c1 | · | · | · | -12 | ·
CC1CCCC(C)N1C(=O)CSc1nc2ccccc2s1 (stereo not drawn) | -39 | 133* | 0 | -3 | -3
Nc1ccc(C(=O)OCc2nc3c(ccc4ccccc43)[nH]2)cc1 | -39 | 136* | 0 | 0 | -53
O=[N+]([O-])c1ccc(COP(=O)(O)OCc2ccc([N+](=O)[O-])cc2)cc1 | · | · | · | 1 | ·
CCCCCCCCCCn1c2c(c(=N)c3c1CCC3)CCC2 | 78* | 38 | -1 | 3 | 25
C[C@@H](O)[C@H]1C(=O)N2C(C(=O)O)=C(S[C@@H]3CN[C@H](C(=O)N(C)C)C3)[C@H](C)[C@H]12 | · | · | · | 6 | ·
COc1ccc(OCCC(=O)OCC(=O)Nc2cccc(S(=O)(=O)N3CCOCC3)c2)cc1 | 8 | 98 | 3.3* | 5 | 4
COCCN=c1scc(C)n1/N=C/C1CC2C=CC1C2 (stereo not drawn) | 6 | 101 | 0 | 27 | 0
Cc1nnc(SCC(=O)N(C)c2c(N)n(Cc3ccccc3)c(=O)[nH]c2=O)n1Cc1ccccc1 | 5 | 98 | 0 | 4 | 5
Nc1ccc[n+](CC(=O)c2ccccc2)c1 | · | · | · | -2 | ·
O=C1c2ccccc2NC2(CCCC2)N1O | 2 | 105 | 0 | 2 | 3
COc1cc(CN2CCN(C(=O)c3cccc4ccccc34)CC2)cc(OC)c1O | · | · | · | -6 | ·
O=C(CCl)Nc1cc(SCC(O)CO)cc([N+](=O)[O-])c1 (stereo not drawn) | 98* | 20 | -1 | 4 | 54*
O=C(Cn1cc2c(n1)CCCC2)NCC1CCCO1 (stereo not drawn) | 5 | 104 | 3.2* | 10 | -2
Clc1cc(Sc2ccc(Br)cc2)nnc1-c1ccccc1 | -48 | 138* | 0 | 3 | 2
COC(=O)c1sccc1NC(=O)c1ccc(C)cc1 | · | · | · | 0 | ·
CN=C(c1ccco1)n1c(=S)nc(-c2ccco2)n(C)c1=S | -36 | 135* | 1 | -3 | -3
C=CCNC(=S)Nc1cccc2ccccc12 | 10 | 100 | 3.0* | -1 | -2
COc1ccc(/C=N/Nc2ncc(-c3ccccc3)cn2)c(OC)c1 | 16 | 87 | 0 | 6 | -6
SMILES | STAT3 blocker | STAT3 activator | PERK inhibitor | Platelet DG rel | STAT1 inh
CC(=O)Nc1ccc2nc(NC(=O)c3cccs3)sc2c1 | · | · | 1 | 86* | ·
CC1(C)Cc2ccccc2-c2nnc(SCc3ccccc3)n21 | 29 | 77 | 0 | 10 | 1
Cc1ccc(/C=C/C(=O)OCC(=O)NCCN2C(=O)CSC2=O)o1 | -4 | 106 | 3.2* | -3 | 0
CCC1CCCCN1C(=O)CSc1nnc(-c2c[nH]c3ccccc23)o1 (stereo not drawn) | 17 | 87 | -1 | 1 | -6
COc1ccc(CNc2nc(NCc3ccc(OC)c(OC)c3)n(C(=O)c3cccs3)n2)cc1OC | 13 | 90 | -1 | 4 | -3
CCC1CC(C)(C(=O)Nc2ccc(S(N)(=O)=O)cc2)OC1=O (stereo not drawn) | -4 | 106 | 2.9* | 2 | 4
CCCCN(CC)CCNC(=O)c1cc2c(-c3ccc(Cl)cc3)nn(C)c2s1 | · | · | · | -1 | ·
O=C(COC(=O)/C=C/c1ccco1)Nc1cccc([N+](=O)[O-])c1 | 0 | 102 | 0 | 20 | 18
Clc1ccc(-c2csc(Nc3cccnc3)n2)cc1 | · | · | 0 | -7 | ·
Oc1ccc(Br)cc1-c1cc(-c2ccc(Cl)cc2)n[nH]1 | -33 | 132 | 1 | 1 | 2
Cn1cccc1/C=C1\CCc2ccccc2C1=O | 89* | 27 | 0 | 67* | 58*
COc1ccc(/C=N/Nc2ncccc2[N+](=O)[O-])c(OC)c1 | 74* | 41 | 0 | 79* | 57*
CC(=O)Oc1ccc(/C=C/c2nc3ccccc3c(=O)o2)cc1 | · | · | · | 83* | ·
Cc1ccc(OC(=O)C2c3ccccc3Oc3ccccc32)cc1C | -3 | 101 | 1 | 1 | -8
COCCNC(=O)c1n[nH]c2ccccc12 | 0 | 105 | 0 | -1 | -11
Oc1ccccc1/C=N/N1CCCCC1 | 8 | 93 | 2 | 16 | -16
CC(OC(=O)CNC(=O)C12CC3CC(CC(C3)C1)C2)C(=O)Nc1ccc(N2CCOCC2)cc1 (stereo not drawn) | -7 | 107 | -2 | 85* | 1
CC1=NC(=O)C(N=Nc2cccc3ccccc23)N1c1ccccc1 (stereo not drawn) | -68 | 159* | 2 | · | 4
O=C(OCn1nnc2ccccc2c1=O)c1cc(-c2ccccc2)nc2ccccc12 | 14 | 91 | 1 | -3 | -5
CC(C)(C)C(=O)NC(n1cnc2c(N3CCOCC3)ncnc21)C(Cl)(Cl)Cl (stereo not drawn) | 3 | 99 | -1 | -1 | 10
Cc1cc(C2=NNC(=NC3CC3)SC2)c(C)n1Cc1ccco1 | 85* | 29 | 0 | · | 52*
C/C(=N\NC(=O)c1ccc2c(c1)OCCO2)c1ccccc1 | · | · | 0 | 71* | ·
O=C(O)c1cccc(N2C(=O)/C(=C/c3ccc([N+](=O)[O-])cc3)C=C2c2ccccc2)c1 | 66* | 46 | 0 | -7 | 39*
COC(=O)c1cccc(NC(=O)c2ccc3c(c2)C(=O)N(CC2CCCO2)C3=O)c1 (stereo not drawn) | 5 | 97 | -2 | 2 | -3
Fc1ccc(NC2=NCCCCC2)cc1 | 6 | 100 | 0 | -8 | 11
SMILES | STAT3 blocker | STAT3 activator | PERK inhibitor | Platelet DG rel | STAT1 inh
COC(=O)c1ccc2nc(-c3ccc4c(c3)OCO4)cn2c1 | 89* | 25 | 0 | 6 | 66*
COc1cc2c(cc1OC)-c1cc(Nc3ccc(N(C)C)cc3)nc(=O)n1CC2 | · | · | 1 | 76* | ·
Nc1nc(-c2ccc(C(=O)O)cc2)cs1 | -3 | 105 | 1 | 2 | -2
S=C1NC2(CCCCCC2)N=C1c1ccccc1 | 2 | 106 | 0 | 1 | -10
Cc1nn(C(=O)CNC(=O)c2ccccc2)c(C)c1C | 24 | 87 | 1 | -2 | -15
N/N=C(\Cc1cscn1)c1ccc(O)cc1O | · | · | 1 | 57* | ·
CC(C)Oc1ccc(CCC(=O)NNC(=O)CCC(=O)O)cc1 | · | · | 3.1* | -7 | ·
